# CHOP UPR activ = activators of apoptotic CHOP UPR arm, primary screen, cell-based, CHO-CHOP luciferase reporter, luminescence, uHTS; UPR activation; percent of tunicamycin response over DMSO baseline; activation, % at 10 µM; actives 0.34% (n = 330,000); AID 449763, 2010;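 active = at 10 µM dose, activation of 40% or more, normalized to positive control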;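 note: 100% = tunicamycin at 10 µg/mL and 0% = DMSO alone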
#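 System: CHO-CHOP luciferase reporter cell line; amount: 500 cells/well; buffer or medium: F12 medium containing 10% fetal bovine serum; incubation: 6 h compound exposure at 37 °C after overnight seeding; measured by: luciferase luminescence after 10 min with Steady-Glo reagent; evaluation: % reporter activation, DMSO baseline versus tunicamycin full activation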
# Beta2AR agonist = beta2AR agonists driving receptor internalization, primary screen, cell-based, FAP fluorogen, flow cytometry. Am2.2-beta2AR cells. response, % (concentration not given with the values). actives 0.43% (n = 340,000);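 active = response above a set limit, near 3 SD of response in nonfluorescent compounds, cut at about 42% in these data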
# Target sequence (P07550 whole entry, looked up): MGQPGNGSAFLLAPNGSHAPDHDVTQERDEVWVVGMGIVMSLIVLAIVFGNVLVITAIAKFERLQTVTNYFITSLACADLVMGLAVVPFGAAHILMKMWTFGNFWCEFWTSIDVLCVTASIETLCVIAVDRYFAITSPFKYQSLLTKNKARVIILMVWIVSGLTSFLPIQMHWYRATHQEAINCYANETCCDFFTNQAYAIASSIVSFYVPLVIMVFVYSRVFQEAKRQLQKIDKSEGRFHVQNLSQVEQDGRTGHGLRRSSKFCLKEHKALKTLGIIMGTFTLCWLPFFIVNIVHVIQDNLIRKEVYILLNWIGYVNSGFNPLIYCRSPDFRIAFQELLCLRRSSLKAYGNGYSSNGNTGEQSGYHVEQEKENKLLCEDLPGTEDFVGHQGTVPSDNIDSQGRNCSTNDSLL
# Mdm2-MdmX inh = inhibitors of human Mdm2-MdmX association, primary screen, cell-based, luminescence, split luciferase, SaOS-2, uHTS | SaOS-2 split-luciferase Mdm2/MdmX complementation | inhibition, % at 8 µM | actives 3% (n = 330,000);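 active = inhibition of at least 50% at 8 µM in the primary screen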
# Dynein transport = inhibitors of GR-EGFP nuclear translocation, primary screen, dynein cargo transport inhibitor project, imaging, high-content, 3617.4 mouse cells; actives 0.47% (n = 220,000); AID 1381, 2008; z-score, hits read low; test concentration mostly 20 µM; stimulated with dexamethasone, 1 µM; hits give low values;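 active = plate z-score of nuclear minus cytoplasmic receptor signal below a set negative limit, without overly bright fluorescence or cell loss, cut at about -3.5 in these data, passing the limit was not always enough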;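 note: z-score of nuclear minus cytoplasmic ring GR-EGFP intensity difference per well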
#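 medium = tetracycline-free induction medium containing charcoal-stripped FBS | probe or stimulus = dexamethasone, 1.0 µM final | timing = 48 h induction, then 1 h compound, then 30 min agonist, 37 °C | detection = automated 10x imaging of fixed Hoechst-stained cells | read-out basis = nuclear versus cytoplasmic GR-EGFP signal, averaged per well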
# MDM2 E3 inh = MDM2-luciferase reporter signal enhancers, primary screen, MDM2 E3 ligase inhibitor project, cell-based, luminescence, 1536-well | E3 ubiquitin-protein ligase Mdm2 (Homo sapiens), Q00987 | signal enhancement, % at 5 µM | cell-based MDM2 ubiquitination luciferase reporter, 2 h; 0 = plate control, 100 = twice control, blank-subtracted | actives 0.11% (n = 210,000);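 active = signal enhancement of 30% or more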;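 note: luminescence tracks abundance of the self-degrading MDM2-luciferase fusion protein; higher signal means inhibition of MDM2 E3 ligase activity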
#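 Test system: mammalian cells stably expressing self-ubiquitinating, self-degrading MDM2 E3–luciferase fusion; Amount: 2000 cells in each well; Medium: DMEM; Schedule: 4 h settle plus 2 h compound, 37 °C; Technique: SteadyLite luciferase luminescence after 15 min room-temperature reagent incubation; Benchmarks: plate control and blank wells.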
# UPR XBP1 act = activators of adaptive XBP1 UPR arm, primary screen, cell-based, CHO-XBP1 luciferase reporter, luminescence, uHTS; AID 463104, 2010; IRE1-XBP1 UPR activation; percent of tunicamycin response, DMSO as zero; activation, % at 20 µM; actives 0.33% (n = 330,000);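 active = versus positive control, 20 µM dose yields 30% or more activation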;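 note: 100% = tunicamycin at 10 µg/mL and 0% = DMSO only wells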
#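 Assay system: IRE1-XBP1 luciferase reporter CHO line. Input: 1000 cells/well. Buffer or medium: F12 with 10% serum. Doses: 20 µM, 1% DMSO. Times: overnight seeding at 37 °C, 6 h compound treatment at 37 °C. Technique: Steady-Glo luciferase glow luminescence, 10 min after reagent addition.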
# Mdm2 MdmX conf = Mdm2-MdmX complex disruptors, retested hits, confirmation, luminescence, single concentration | inhibition, % at 8 µM | shares compounds with Mdm2-MdmX inh | actives 55% (n = 10,000) | Mdm2-MdmX binding, luminescent assay; in the data active = inhibition above about 40%
# FLuc counter = full-length luciferase signal inhibition, confirmation, counter-screen for Mdm2/MdmX interaction inhibitor project, cell-based, single concentration, SaOS-2; shares compounds with Mdm2-MdmX inh; SaOS-2 full-length luciferase counterscreen, luminescence; inhibition, % at 8 µM; actives 77% (n = 6,200); AID 504607, 2011;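 active = mean inhibition at 8 µM reaching about 37%, which flags the compound as non-specific, limit read from the data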;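 note: p53-null SaOS-2 cells with luciferase driven by a doxycycline-inducible promoter; compound on cells about two nights before reading with doxycycline added after day one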
# The depositor's hits bear a star; . = no result given. Rows were chosen to be rich in hits. Some 3.7% of all compounds tested hit in one or more screens of this group.
SMILES,CHOP UPR activ,Beta2AR agonist,Mdm2-MdmX inh,Dynein transport,MDM2 E3 inh,UPR XBP1 act,Mdm2 MdmX conf,others
COc1cc(C2C(C#N)=C(N)Oc3cc(N)ccc32)cc(OC)c1OC (stereo unspecified),0,50*,88*,-0.24,-8,12,66*,FLuc counter=68*
CC(CCN1CCC(CN2C(=O)C(=O)NC[C@@H]2Cc2ccccc2)CC1)c1ccccc1 (stereo partly specified),.,-9,.,.,.,.,.,
COc1ccc(/C(N)=N/OC(=O)N2CCOCC2)cc1,0,0,62*,1.2,-40,3,26,
O=C(COC(=O)C12CC3CC(CC(C3)C1)C2)Nc1nc2c(F)c(F)c(F)cc2s1,0,3,58*,0.084,-6,-4,14,
Cc1ccc2c(c1)c(N=O)c(O)n2Cc1ccc(Cl)cc1,0,-13,60*,-0.65,-19,-3,36,
CC(=NNC(=O)c1ccncc1)c1cccc(Br)c1,.,-4,.,.,.,.,.,
COc1cccc(NC(=O)c2ccc3nc(C)sc3c2)c1,1,3,-38,.,.,-4,.,
COc1ccc(CCCC(=O)NCc2ccccc2)cc1C,3,-6,53*,-0.38,2,-3,48*,FLuc counter=71*
COc1ccc(/[N+]([O-])=C/c2ccoc2)cc1,5,-3,-19,.,.,7,.,
COc1cccc(N2CC(C)Cn3c2nc2c3c(=O)[nH]c(=O)n2C)c1 (stereo unspecified),2,-1,13,.,.,-5,.,
Cc1nc(N)nc(N)c1CCCc1ccc(Cl)c(Cl)c1,0,18,68*,.,.,-1,57*,FLuc counter=50*
Cc1cc(C)c(NC(=O)CS(=O)CC(=O)N2CCN(c3cccc(C)c3C)CC2)c(C)c1 (stereo unspecified),-1,9,24,.,.,-1,.,
CC(C)C(C)NC(=O)CN1C(=O)NC(c2ccccc2)(c2ccccc2)C1=O (stereo unspecified),2,1,19,.,.,-4,.,
Cc1ccc(NC(=O)C2CCN(S(=O)(=O)c3cc([N+](=O)[O-])ccc3Cl)CC2)nc1,7,-5,71*,.,.,-3,56*,FLuc counter=42*
C=CCNc1oc(-c2cccc(F)c2)nc1C#N,6,6,6,.,.,12,.,
CCCCCc1cc(=O)oc2c(C(CCN3CCCC(C)C3)c3cc(OC)c(OC)c(OC)c3)c(OC)cc(OC)c12 (stereo unspecified),21,14,100*,0.98,-8,10,52*,FLuc counter=43*
COc1cc2c(cc1OC)C(C)N(C(=O)c1cc3c(C)cc(C)cc3[nH]1)CC2 (stereo unspecified),-1,3,67*,.,.,-2,73*,FLuc counter=48*
CCc1cc(=O)oc2cc3occ(C)c3cc12,-1,-5,15,-0.49,-7,-5,.,
CCOc1ncccc1C(=O)NCC(c1ccccc1)N(C)C (stereo unspecified),1,-9,35,.,.,-5,.,

# Screening results: PubChem BioAssay, several laboratories
